The text below walks through data of ChEMBL document CHEMBL2390920, “8-Benzamidochromen-4-one-2-carboxylic acids: potent and selective agonists for the orphan G protein-coupled receptor GPR35” (J Med Chem, 2013).

The structures appear in SMILES notation.

The target of experiment [1] is T1, G-protein coupled receptor 55 (Homo sapiens, UniProt Q9Y2T6). Put plainly: Antagonist activity at human GPR55 expressed in CHO cells assessed as inhibition of lysophosphotidylinositol-induced beta-arrestin recruitment at 10 uM preincubated for 30 mins followed by lysophosphotidylinositol induction by beta-galactosidase reporter gene assay relative to control. It counts as functional, cell-based. A digest of the protocol: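 Human GPR55 PathHunter CHO cells were preincubated 30 min with compound, then stimulated with LPI (final 1 µM). After 90 min, detection reagent was added and luminescence read 60 min later. Screening was at 10 µM; full concentration-inhibition curves were run for selected compounds to give IC50.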
In general terms: Recruitment of arrestin is a read-out of receptor activation apart from second messengers.

Experiment [2] addresses T2, G-protein coupled receptor 35 (Homo sapiens, UniProt Q9HC97). The experiment is described as follows: Agonist activity at human GPR35 expressed in CHO cells assessed as induction of beta-arrestin recruitment at 10 uM after 90 mins by beta-galactosidase reporter gene assay relative to zaprinast. Type of experiment: cell-based. In a few lines:
(§1)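 PathHunter enzyme-fragment complementation in CHO cells stably expressing β-arrestin-EA and tagged human GPR35, seeded at 20000 cells/well the day before. DMSO dilutions were further diluted 1:10 (final DMSO ≤1%). Cells were incubated 90 min, then detection reagent was added and luminescence read after 60 min.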

Experiment [3] addresses T2, G-protein coupled receptor 35. The experiment is described as follows: Agonist activity at human GPR35 expressed in CHO cells assessed as induction of beta-arrestin recruitment after 90 mins by beta-galactosidase reporter gene assay. It counts as cell-based. A digest of the protocol:
as §1

The target in experiment [4] is G-protein coupled receptor 35 (Mus musculus) (UniProt Q9ES90). Put plainly: Agonist activity at mouse GPR35 expressed in CHO cells assessed as induction of beta-arrestin recruitment at 10 uM after 90 mins by beta-galactosidase reporter gene assay. Type of experiment: cell-based. A digest of the protocol: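 Mouse GPR35 introduced by transfection into a CHO β-arrestin-EA line; 20000 cells/well plated the day prior. After 90 min of compound exposure (final DMSO ≤1%), detection reagent was added and luminescence read after 60 min.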

The target of experiment [5] is T1, G-protein coupled receptor 55. The experiment is described as follows: Agonist activity at human GPR55 expressed in CHO cells assessed as induction of beta-arrestin recruitment at 10 uM after 90 mins by beta-galactosidase reporter gene assay relative to lysophosphotidylinositol. Type of experiment: functional, cell-based. A digest of the protocol: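 Human GPR55 PathHunter CHO cells, 20000 cells/well seeded the day before, received test compound at 10 µM (final DMSO ≤1%) for 90 min. Detection reagent was then added and luminescence read after 60 min. Signal was normalized to that of 1 µM LPI.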

For experiment [6], the target named is G protein-coupled receptor GPR35 (Rattus norvegicus) (UniProt Q33BM1). Put plainly: Agonist activity at rat GPR35 expressed in CHO cells assessed as induction of beta-arrestin recruitment at 10 uM after 90 mins by beta-galactosidase reporter gene assay. Type of experiment: cell-based. In a few lines:
(§2)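 Rat GPR35 expressed by transfecting a parental CHO β-arrestin-EA line; cells seeded at 20000/well the day before. Compounds (final DMSO ≤1%) were incubated 90 min, followed by detection reagent and a luminescence read after 60 min.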

Experiment [7] has as its target G protein-coupled receptor GPR35 (Rattus norvegicus, UniProt Q33BM1). The experiment is described as follows: Agonist activity at rat GPR35 expressed in CHO cells assessed as induction of beta-arrestin recruitment after 90 mins by beta-galactosidase reporter gene assay. Type of experiment: cell-based. A digest of the protocol: as §2
Experiment [8] addresses G protein-coupled receptor GPR35 (Rattus norvegicus) (UniProt Q33BM1). Put plainly: Agonist activity at rat GPR35 expressed in CHO cells assessed as induction of beta-arrestin recruitment at 10 uM after 90 mins by beta-galactosidase reporter gene assay relative to zaprinast. It counts as cell-based. A digest of the protocol: as §2
Experiment [9] has as its target T2, G-protein coupled receptor 35. Put plainly: Agonist activity at human GPR35b expressed in CHO cells assessed as induction of beta-arrestin recruitment at 10 uM after 90 mins by beta-galactosidase reporter gene assay relative to zaprinast. It counts as cell-based. In a few lines:
(§3)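 CHO β-arrestin-EA parental line transfected with human GPR35b, seeded at 20000 cells/well the day before. Compounds in DMSO were diluted 1:10 in medium or PBS (final DMSO ≤1%). After 90 min of incubation, detection reagent was added and luminescence measured 60 min later. Screening was at 10 µM.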

The target is the same in experiment [10]. The experiment is described as follows: Agonist activity at human GPR35b expressed in CHO cells assessed as induction of beta-arrestin recruitment after 90 mins by beta-galactosidase reporter gene assay. It counts as cell-based. A digest of the protocol: as §3

As usually defined, the inhibition is the drop in the measured response relative to a control, in per cent. Usually Emax stands for the greatest response seen or fitted, relative to the assay's reference. A word on the EC50: it is the concentration at which the effect is half-maximal.

Sequence of G-protein coupled receptor 35 (Mus musculus) (Q9ES90 whole entry): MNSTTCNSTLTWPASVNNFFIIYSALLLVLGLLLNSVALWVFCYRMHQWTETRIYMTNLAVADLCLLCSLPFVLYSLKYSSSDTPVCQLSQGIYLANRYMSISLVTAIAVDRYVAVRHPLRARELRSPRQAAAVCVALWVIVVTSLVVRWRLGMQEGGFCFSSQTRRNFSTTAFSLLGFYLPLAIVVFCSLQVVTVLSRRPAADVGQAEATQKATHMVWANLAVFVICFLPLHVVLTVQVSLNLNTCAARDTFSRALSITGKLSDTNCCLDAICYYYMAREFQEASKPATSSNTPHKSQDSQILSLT
T1 sequence (Q9Y2T6 whole entry): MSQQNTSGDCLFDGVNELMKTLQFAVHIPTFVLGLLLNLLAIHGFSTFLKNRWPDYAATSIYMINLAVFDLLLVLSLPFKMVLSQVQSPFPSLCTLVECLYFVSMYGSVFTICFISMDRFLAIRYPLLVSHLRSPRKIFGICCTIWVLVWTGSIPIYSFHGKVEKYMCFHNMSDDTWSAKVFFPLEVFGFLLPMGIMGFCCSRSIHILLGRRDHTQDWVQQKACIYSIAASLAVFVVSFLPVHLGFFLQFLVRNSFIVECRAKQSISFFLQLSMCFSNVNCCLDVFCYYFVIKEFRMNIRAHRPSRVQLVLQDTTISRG
Sequence of G protein-coupled receptor GPR35 (Rattus norvegicus) (Q33BM1 as listed by the source): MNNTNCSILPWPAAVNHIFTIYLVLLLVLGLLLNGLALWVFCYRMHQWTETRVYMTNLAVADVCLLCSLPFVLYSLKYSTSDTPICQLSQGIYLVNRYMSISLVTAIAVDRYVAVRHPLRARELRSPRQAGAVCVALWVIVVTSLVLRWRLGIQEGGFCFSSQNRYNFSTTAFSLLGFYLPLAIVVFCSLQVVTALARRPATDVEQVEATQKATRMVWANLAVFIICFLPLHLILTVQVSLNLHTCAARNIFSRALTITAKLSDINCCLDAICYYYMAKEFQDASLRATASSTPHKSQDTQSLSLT
Sequence of G protein-coupled receptor GPR35 (Q33BM1 whole entry): as the sequence (Q33BM1 as listed by the source) above
T2 sequence (Q9HC97 whole entry, the tested form may be a part): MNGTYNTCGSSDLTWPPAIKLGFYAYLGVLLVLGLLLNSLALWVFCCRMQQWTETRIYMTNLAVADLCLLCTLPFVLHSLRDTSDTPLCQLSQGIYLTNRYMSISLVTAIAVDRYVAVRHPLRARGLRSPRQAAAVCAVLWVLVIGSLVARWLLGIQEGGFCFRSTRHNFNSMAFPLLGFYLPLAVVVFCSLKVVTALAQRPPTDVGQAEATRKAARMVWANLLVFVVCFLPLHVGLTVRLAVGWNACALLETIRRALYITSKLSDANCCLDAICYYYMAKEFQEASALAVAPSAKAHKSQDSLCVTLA

Take `O=C(O)c1cc(=O)c2cccc([N+](=O)[O-])c2o1`: the inhibition in experiment [1] came to 32%. For the same compound, the Emax in [2] came to 101%. The EC50 in [3] turned out to be 46.3 µM. Besides, the Activity was 4% in [4], -6% in experiment [5] and 38% in experiment [6].
With `Cc1cccc(C(=O)Nc2cc(Cl)cc3c(=O)cc(C(=O)O)oc23)c1`, the inhibition in experiment [1] came to 40%. Besides, the Emax in experiment [2] stood at 102%; in experiment [8], 92%. For the same compound, the EC50 in experiment [3] was 1.22 µM; in [7], 2.1 µM. Also, the Activity in experiment [4] is 31%; in [5] it was 4%.
`COc1ccc(C(=O)Nc2cc(F)cc3c(=O)cc(C(=O)O)oc23)cc1`: the inhibition in experiment [1] is 34%. Also, the Emax came out at 123% in [2], 113% in experiment [9] and 78% in experiment [8]. Besides, the values for the EC50 in [3], in [7] and in [10] were 0.112 µM, 1.76 µM and 0.143 µM, respectively. The Activity came out at 30% in experiment [4] and 7% in experiment [5].
As for `O=C(Nc1cc(F)cc2c(=O)cc(C(=O)O)oc12)c1ccc(Cl)c(Cl)c1`, the inhibition in [1] stood at 54%. In addition, the Emax is 131% in experiment [2], 136% in experiment [9] and 80% in experiment [8]. Moreover, the EC50 was found to be 0.117 µM in experiment [3], 2.65 µM in experiment [7] and 0.106 µM in experiment [10]. For the same compound, the Activity is 37% in experiment [4] and 3% in experiment [5].
For `O=C(Nc1cccc2c(=O)cc(C(=O)O)oc12)c1ccc(C(F)(F)F)cc1`, the inhibition in experiment [1] stood at 5%. The Emax in [2] came out at 81%. Further, in experiment [3], the EC50 was 15.5 µM. The Activity worked out at 23% in [4], 1% in [5] and 38% in [6].
For the compound `O=C(O)c1cc(=O)c2cc(F)cc(NC(=O)c3cccc(Cl)c3Cl)c2o1`, the inhibition in experiment [1] is 40%. Also, the Emax in experiment [2] came out at 106%; in [9] it was 104%; in [8] it was 82%. In addition, the EC50 was determined as 0.382 µM in [3], 3.13 µM in experiment [7] and 0.873 µM in experiment [10]. Besides, the Activity in experiment [5] amounted to 5%.
Turning to `O=C(Nc1cc(Cl)cc2c(=O)cc(C(=O)O)oc12)c1ccccc1`, the inhibition in [1] turned out to be 23%. Further, the Emax in experiment [2] stood at 115%; in [8] it was 65%. The EC50 was 0.43 µM in [3] and 2.84 µM in experiment [7]. Further, the values for the Activity in [4] and in experiment [5] were 31% and 20%, respectively.
`CC(=O)Nc1cccc2c(=O)cc(C(=O)O)oc12`: the Emax in experiment [2] worked out at 91%. In experiment [3], the EC50 is 24.1 µM. The Activity in experiment [4] came out at 3%; in [5] it was 1%; in [6] it was 31%.
Turning to `O=C(Nc1cc(Cl)cc2c(=O)cc(C(=O)O)oc12)c1ccc([N+](=O)[O-])cc1`, the inhibition in experiment [1] turned out to be 14%. Moreover, the Emax in experiment [2] stood at 130%; in experiment [8], 115%. In addition, the results for the EC50 in [3] and in experiment [7] were 1.71 µM and 3.14 µM, respectively. Moreover, the results for the Activity in experiment [4] and in experiment [5] were 18% and 8%, respectively.
For the compound `O=C(Nc1cc(Br)cc2c(=O)cc(C(=O)O)oc12)c1ccccc1`, in [1], the inhibition amounted to 21%. In addition, the Emax was found to be 110% in experiment [2] and 75% in experiment [8]. Further, the EC50 in experiment [3] was determined as 0.303 µM; in experiment [7], 2.75 µM. Besides, the results for the Activity in [4] and in experiment [5] were 40% and 23%, respectively.
As to `O=C(Cc1ccccc1)Nc1cccc2c(=O)cc(C(=O)O)oc12`, the inhibition in experiment [1] was found to be 26%. Also, the Emax in experiment [2] stood at 107%. Also, the EC50 in [3] is 8.96 µM. Further, the results for the Activity in experiment [4], in experiment [5] and in [6] were 19%, -11% and 47%, respectively.
In the case of `Nc1cc(Br)cc2c(=O)cc(C(=O)O)oc12`, the inhibition in experiment [1] was determined as 17%. For the same compound, the maximal response (Emax) in [2] was found to be 84%. Also, in experiment [3], the EC50 amounted to 12.6 µM. In addition, the Activity in experiment [4] turned out to be 18%; in [5], 4%; in experiment [6] it was 40%.
Take `COC(=O)CC(=O)Nc1cccc2c(=O)cc(C(=O)O)oc12`: the inhibition in experiment [1] stood at 31%. Further, the Emax in experiment [2] stood at 87%; in experiment [8] it was 89%. For the same compound, the EC50 in experiment [3] was found to be 20.2 µM; in experiment [7], 6.65 µM. In addition, the Activity in [4] is 15%; in [5], -4%.
As to `O=C(O)c1cc(=O)c2cccc(NC(=O)C3CCCCC3)c2o1`, the inhibition in experiment [1] is 16%. For the same compound, the Emax in experiment [2] amounted to 118%; in experiment [8], 79%. Also, the EC50 in [3] amounted to 4.2 µM; in [7], 1.2 µM. Also, the Activity in experiment [4] turned out to be 38%; in experiment [5] it was 17%.
Regarding `N#Cc1ccc(C(=O)Nc2cc(Br)cc3c(=O)cc(C(=O)O)oc23)cc1`, in experiment [1], the inhibition was determined as 38%. In addition, the Emax in experiment [2] was found to be 108%; in experiment [8], 99%. Moreover, the EC50 in [3] was found to be 0.399 µM; in [7] it was 2.26 µM. For the same compound, the Activity in experiment [4] worked out at 41%; in [5], 0%.
`CCOC(=O)c1cc(=O)c2cc(F)cc(NC(=O)c3ccc(OC)cc3)c2o1`: in [1], the inhibition turned out to be 26%. The Emax in experiment [2] was determined as 80%. Further, the EC50 in [3] stood at 0.112 µM. In addition, the Activity is 7% in experiment [4], -1% in [5] and 1% in experiment [6].
Take `O=C(Nc1cccc2c(=O)cc(C(=O)O)oc12)c1cccc([N+](=O)[O-])c1`: the inhibition in experiment [1] turned out to be 20%. The Emax in experiment [2] amounted to 112%. In experiment [3], the EC50 was 6.97 µM. For the same compound, the Activity in experiment [4] worked out at 26%; in experiment [5], 12%; in experiment [6], 32%.
With `O=C(Nc1cccc2c(=O)cc(C(=O)O)oc12)c1ccccc1`, in [1], the inhibition is 24%. In [2], the Emax worked out at 107%. The EC50 in experiment [3] came out at 4.91 µM. Further, the Activity in experiment [4] is 13%; in experiment [5] it was 3%; in [6], 39%.
Take `CCOc1ccc(C(=O)Nc2cc(Br)cc3c(=O)cc(C(=O)O)oc23)cc1`: in experiment [1], the inhibition was determined as 39%. In addition, the values for the Emax in experiment [2] and in experiment [8] were 99% and 74%, respectively. Besides, the EC50 turned out to be 0.634 µM in experiment [3] and 1.36 µM in experiment [7]. Also, the Activity was 36% in experiment [4] and -1% in experiment [5].
Turning to `CCC(=O)Nc1cccc2c(=O)cc(C(=O)O)oc12`, the inhibition in experiment [1] came out at 16%. Further, the Emax in experiment [2] came to 119%. In experiment [3], the EC50 amounted to 13.4 µM. Further, the Activity was 12% in [4], 15% in [5] and 30% in experiment [6].
`Cc1ccc(C(=O)Nc2cccc3c(=O)cc(C(=O)O)oc23)cc1`: the inhibition in experiment [1] came out at 16%. The Emax in experiment [2] was found to be 104%. Further, in experiment [3], the EC50 amounted to 1.38 µM. Also, the Activity in experiment [4] worked out at 43%; in experiment [5] it was 6%; in [6] it was 43%.
Take `Cc1cccc(C(=O)Nc2cccc3c(=O)cc(C(=O)O)oc23)c1`: the inhibition in experiment [1] is 25%. The values for the Emax in experiment [2] and in experiment [8] were 70% and 71%, respectively. Further, the EC50 worked out at 5.44 µM in [3] and 2.75 µM in experiment [7]. Also, the results for the Activity in [4] and in experiment [5] were 18% and 10%, respectively.
